Diaphorase act: compounds boosting diaphorase resazurin reduction – biochemical, uHTS, resorufin fluorescence, counter-screen for diaphorase-coupled primary assays, primary screen | Diaphorase/resazurin coupled assay, 16 min; active compounds read high; 1 = vehicle wells, 0 = NADH-free wells | activation factor at 20 µM | 190,000 compounds, 0.005% hits | AID 1229, 2008;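 active = diaphorase activity raised at least twofold by the compound at 20 µM; inactive = activation factor below 2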
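Assay system: bacterial diaphorase enzyme (C. kluyveri) / Input: enzyme 0.07 U/mL final / Medium: 50 mM HEPES pH 7.4 with 4.542 mM MgCl2, 0.005% Tween 20 / Doses: single compound dose of 20 µM, 1% DMSO final / Incubation: 16 min enzyme reaction, ambient temperature / Signal: fluorescence, excitation 544 nm and emission 590 nm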
Diaphorase inh: diaphorase inhibitors and chemical oxidizers, primary screen, counter-screen for diaphorase-coupled primary assays, biochemical, uHTS, resorufin fluorescence | diaphorase resazurin-to-resorufin fluorescence, NADH, 16 min; bacterial (C. kluyveri) enzyme, not human | inhibition, % at 20 µM | 190,000 compounds, 0.69% hits | AID 1217, 2008;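 active = primary screen inhibition at 20 µM above a set limit, cut at about 50% in these data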;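 note: plate controls were DMSO with full reaction for no effect and wells lacking NADH for full effect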
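Test system: Clostridium kluyveri diaphorase enzyme / Quantity: diaphorase at 0.14 U/mL in enzyme working solution / Incubation: 16-min room-temperature incubation before reading / Benchmarks: NADH-free wells as positive control, DMSO-only neutral wells / Signal: resorufin fluorescence 544/590 nm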
G6PDH CS: L. mesenteroides G6PDH inhibitors, counter-screen for G6PDH-coupled screening assays, biochemical, Leuconostoc mesenteroides enzyme | glucose-6-phosphate dehydrogenase [Leuconostoc mesenteroides] | Purified L. mesenteroides G6PDH, diaphorase/resazurin coupled fluorescence, 45 min | inhibition, % at 5 µM | 200,000 compounds, 0.12% hits; in the data active = inhibition above about 50%
Arbovirus inh: antivirals against arbovirus infection, primary screen, cell-based, full library, 10K replicate subset. arbovirus infection cell-based antiviral screen. inhibition, % at 10 µM. 200,000 compounds, 0.37% hits. AID 1251, 2008; in the data active = inhibition above about 30%
HKDC1 inhibitor: HKDC1 hexokinase inhibitors, primary screen, biochemical, fluorescence, uHTS | AID 493160, 2011 | inhibition, % at 20 µM | Q2TB90 | recombinant HKDC1, G6PDH/diaphorase resazurin coupled fluorescence | 340,000 compounds, 0.16% hits;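 active = inhibition above about 35% when tested at 20 µM, limit read from the data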;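 note: plate controls were DMSO wells with enzyme for no effect and DMSO wells lacking enzyme for full effect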
Target sequence (Q2TB90 whole entry, looked up): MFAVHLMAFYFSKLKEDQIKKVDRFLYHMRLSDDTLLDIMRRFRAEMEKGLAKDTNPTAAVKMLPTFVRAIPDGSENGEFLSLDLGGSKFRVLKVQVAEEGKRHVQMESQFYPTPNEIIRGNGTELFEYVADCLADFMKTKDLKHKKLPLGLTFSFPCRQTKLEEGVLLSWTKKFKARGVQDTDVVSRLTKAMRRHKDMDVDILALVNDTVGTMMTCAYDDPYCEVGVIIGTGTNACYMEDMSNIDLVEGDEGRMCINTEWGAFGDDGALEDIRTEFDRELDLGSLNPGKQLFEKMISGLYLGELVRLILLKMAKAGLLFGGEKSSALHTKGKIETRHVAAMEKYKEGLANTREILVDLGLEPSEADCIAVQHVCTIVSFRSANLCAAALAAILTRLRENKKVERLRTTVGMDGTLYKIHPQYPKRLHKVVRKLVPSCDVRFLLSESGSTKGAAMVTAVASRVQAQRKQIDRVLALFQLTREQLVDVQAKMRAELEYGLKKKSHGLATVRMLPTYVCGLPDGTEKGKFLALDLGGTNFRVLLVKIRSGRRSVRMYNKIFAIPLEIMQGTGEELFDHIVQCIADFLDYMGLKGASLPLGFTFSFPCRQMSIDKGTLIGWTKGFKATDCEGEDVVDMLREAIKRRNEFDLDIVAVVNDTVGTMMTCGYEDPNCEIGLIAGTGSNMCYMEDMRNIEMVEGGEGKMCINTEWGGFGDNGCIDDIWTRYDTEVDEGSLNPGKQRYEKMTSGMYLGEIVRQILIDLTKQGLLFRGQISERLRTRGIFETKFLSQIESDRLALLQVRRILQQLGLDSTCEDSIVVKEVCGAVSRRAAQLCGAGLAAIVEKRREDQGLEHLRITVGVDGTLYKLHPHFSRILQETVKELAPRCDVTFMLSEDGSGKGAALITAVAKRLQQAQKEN
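Assay system: recombinant HKDC1 hexokinase; detection: coupled resazurin fluorescence, excitation 525 nm, emission 613 nm; benchmarks: DMSO-plus-enzyme-mix negative control, buffer-substituted positive control; compound dosing: single 20 µM dose; schedule: 90 min at room temperature in dark; also added: glucose plus 1 mM ATP as hexokinase substrates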
Starred values were filed as active, the others as inactive; . = no result given. Only some compounds are listed: those with a hit (about 0.74% of all), similar ones and a draw of the others.

SMILES	Diaphorase act	Diaphorase inh	G6PDH CS	Arbovirus inh	HKDC1 inhibitor
COC(=O)c1ccccc1N/C=C/C(=O)c1ccc(Br)cc1	0.9	11	5	63*	-4
COc1cccc(C(=O)Nc2cccc(C(=O)NC3=NN(c4c(Cl)cc(Cl)cc4Cl)C(=O)C3)c2)c1	0.9	10	-1	34*	6
COc1ccc(F)cc1C(=O)C1CCCN(Cc2cccn2-c2cccnc2)C1 (stereo not drawn)	0.1	94*	3	-1	-7
CCOP(=O)(c1ccc(N(C)C)cc1)C(O)c1cc(OC)c(OC)c(OC)c1 (stereo not drawn)	0.9	14	2	-5	0
CC(=O)c1sc(NC(=O)c2cc(-c3ccccc3)nn2-c2ccccc2)nc1C	0.8	25	-26	17	16
CCCCN(CC)C(=O)CSc1nc2c(sc(=S)n2-c2ccc(OCC)cc2)c(=O)[nH]1	0.3	72*	3	47*	-3
CCc1ccc(N2CC(C(=O)N/N=C/c3ccccc3OC)CC2=O)cc1 (stereo not drawn)	.	.	.	.	-2
COc1ccccc1S(=O)(=O)Nc1ccc2cn[nH]c2c1	0.9	9	5	11	-7
CCCNC1=C(N(C(C)=O)c2cccc(F)c2)C(=O)c2ccccc2C1=O	0.7	34	52*	-34	19
CC(=O)c1c(N2CCCC2)[nH]c(-c2ccccc2)nc1=S	0.8	22	7	6	3
Cc1cc(C)c(S(=O)(=O)Nc2ccc(O)cc2)cc1C	0.9	11	4	13	-1
CCc1ccc(NC(=O)C/C(C)=N/NC(=O)COc2ccccc2C)cc1	.	.	.	.	0
Cc1ccc2sc(NNC(=O)c3cc(=O)c4ccccc4o3)nc2c1C	0.4	58*	8	-17	-21
COC(=O)Nc1cccn(Cc2c(Cl)cccc2Cl)c1=O	0.5	51*	12	3	5
CCCc1nn2c(N)c(/C=C3\C=Nc4ccccc43)c(=O)nc2s1	0.9	8	3	71*	1
Cc1ccc(S(=O)(=O)/N=C2/C=C(C3C(=O)CC(C)(C)CC3=O)C(=O)c3ccccc32)cc1	0.7	34	45	-22	28
COc1ccc(OC)c2[nH]c(=O)c(CCNC(=O)c3ccc(S(=O)(=O)N4CCCCC4)cc3)cc12	0.8	17	-1	9	20
Oc1cccc(/C=N/NC(=S)Nc2cccnc2)c1O	0.4	60*	51*	-8	-1
CCc1cc(C(=O)N2CCc3c([nH]c4ccccc34)C2c2ccc(OC)cc2F)no1 (stereo not drawn)	0.8	19	9	7	-1
CC(CN1CCOCC1)OC(=O)c1ccc(Br)cc1 (stereo not drawn)	0.7	34	57*	1	2
CC(NC(=O)c1cccs1)c1nnc(SCc2ccc(Cl)cc2Cl)n1C (stereo not drawn)	0.9	15	4	77*	5
Nc1c(C(=O)Nc2ccccc2)sc2nc3c(c(-c4ccco4)c12)CCC3	0.3	69*	2	-10	7
COc1cc2c(cc1OC)C1=C(C#N)CCC(=NC(=O)c3ccco3)N1CC2	1.1	-6	4	6	-8
CCOc1ccc(C=Nc2cccc3ncccc23)cc1	0.5	51*	12	-4	12
O=C(NCCN1C(=O)S/C(=C\c2cccnc2)C1=O)C1=NN(c2ccccc2)C(=O)CC1	0.8	15	-4	-5	-10
SMILES	Diaphorase act	Diaphorase inh	G6PDH CS	Arbovirus inh	HKDC1 inhibitor
Cc1cc([N+](=O)[O-])ccc1-c1ccc(C2Nc3ccccc3C(=O)N2O)o1 (stereo not drawn)	0.3	68*	-1	-31	17
O=C(Nc1nccs1)C1C2/C=C\CCCCC21 (stereo not drawn)	1	2	12	-1	-3
O=c1c(N2CCOCC2)c(N2CCOCC2)c1=O	.	.	.	.	-2
COc1cc(/C=C/[N+](=O)[O-])ccc1OC(=O)/C=C/c1ccc(F)cc1	.	.	.	.	15
OCCNc1nc(Nc2ccccc2)nc2ccccc12	1	-2	-4	34*	-11
CC(C)C[C@H](NC(=O)OCC1c2ccccc2-c2ccccc21)C(=O)O	.	.	.	.	-4
CCCOc1ccc(Cl)cc1/C=C1/C(=O)ON=C1C	.	.	.	.	5
COc1ccc2[nH]c(=O)c(CN(Cc3nnnn3Cc3ccco3)C3CCCCC3)cc2c1	0.6	36	10	-23	3
COc1ccc(-c2cc(-c3ccc(OC)c(OC)c3)n[nH]2)c(O)c1	1	-1	11	32*	-7
COc1ccc(F)cc1C(=O)C1CCCN(C(=O)CSc2ccccn2)C1 (stereo not drawn)	0.8	20	16	35*	-1
Oc1ccccc1/C=N/Nc1ncc(Br)cn1	0.9	14	58*	-27	10
N=c1c(C(=O)NCc2ccc(F)cc2)cc2c(=O)n3ccccc3nc2n1Cc1ccco1	0.5	51*	-7	-11	6
OCCNc1nc(Nc2ccc(Br)cc2)nc2ccccc12	0.9	8	1	-27	-4
Cc1ccc(C)c(S(=O)(=O)N2CCN(C(C)C(=O)Nc3ccccc3-c3ccccc3)CC2)c1 (stereo not drawn)	0.9	11	10	32*	10
CCSc1nc2c(sc3nc(C)cc(C)c32)c(=O)[nH]1	0.6	36	-10	37*	.
CNc1ccccc1C(C)(C)c1cc(-c2cccc(OC)c2)no1	0.9	15	8	32*	16
COc1ccc(NC(=O)CN(c2ccccc2)S(=O)(=O)N(C)C)cc1OC	1	1	11	0	-6
c1csc(C2Nc3cccc4cccc(c34)N2)c1	0.4	62*	17	6	13
COc1ccc(Nc2ccc3c(c2)=NC2(CCCCC2)[N+]=3[O-])cc1	0.3	73*	56*	-28	24
O=C(Cn1nc(C(F)F)cc1C(F)F)NNC(=S)Nc1ccc([N+](=O)[O-])cc1	0.5	52*	8	5	-3
CC1CCCC(NC(=O)Cn2c(Cl)nc3c2c(=O)n(C)c(=O)n3C)C1C (stereo not drawn)	.	.	.	.	-7
Cc1ccc(N=Cc2c(O)ccc3ccccc23)cc1F	0.8	18	45	12	17
O=C(O)c1ccccc1Nc1cccc(C(F)(F)F)c1	1	-1	7	38*	1
Cc1ccc(S(=O)(=O)Nc2cccc3c2O[C@H](CN(C)C(=O)Nc2cccc4ccccc24)[C@H](C)CN([C@H](C)CO)C3=O)cc1	.	.	.	.	4
COc1cc2c(cc1OC)C1=C(C#N)CC/C(=N\S(=O)(=O)c3cccc(Cl)c3)N1CC2	0.4	61*	0	1	-2
COc1ccc(C(=O)Nc2ccccc2C(=O)Nc2ccccc2C(=O)O)cc1	.	.	.	.	-1
CN(C)c1ccc(-c2cc([C@H]3[C@@H]4C=CCC[C@@]4(C)C(=O)N3Cc3ccccc3)ccc2F)cc1	.	.	.	.	1
FC(F)c1nc2ccccc2[nH]1	0.9	11	12	-1	-9
